Usually IC50 stands for the concentration that inhibits the measured activity by half.

The record followed here is ChEMBL document CHEMBL1146008, “Design, synthesis, and evaluation of novel biarylpyrimidines: a new class of ligand for unusual nucleic acid structures” (J Med Chem, 2006).

The structures appear in SMILES notation.

One assay concerns the target Nucleic Acid. Description: Inhibition of telomerase by TRAP assay. In kind it is nucleic-acid assay, Homo sapiens. Put shortly:
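Human telomerase activity measured with a commercially available telomeric repeat amplification protocol (TRAP) kit. The value is the concentration giving 50% inhibition (telIC50). An internal reference telomerase inhibitor (BSU-1021) was run in the same assay.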

The test system of the next assay is NCI-H460. The assay is described as follows: Inhibition of human NCI-H460 cell growth at 100 uM relative to control. In kind it is functional. The settings on record: values are per cent of control.
A further assay concerns SF-268. The assay is described as follows: Inhibition of human SF268 cell growth at 100 uM relative to control. In kind it is functional. The settings on record: values are per cent of control.
A further assay deals with MCF7. The assay is described as follows: Inhibition of human MCF7 cell growth at 100 uM relative to control. Format: functional. The settings on record: values are per cent of control.

With `CN(C)CCSc1ccc(-c2cc(-c3ccc(SCCN(C)C)cc3)ncn2)cc1`, the IC50 at Nucleic Acid is > 40 µM.

Consider `CCN(CC)CCSc1ccc(-c2cc(-c3ccc(SCCN(CC)CC)cc3)ncn2)cc1`, for which the growth, % of control at 100 µM with NCI-H460 was 98%; with SF-268, 85%; in the assay on MCF7, 83%.

As for `OCCSc1ccc(-c2cc(-c3ccc(SCCO)cc3)ncn2)cc1`, the figures for the growth, % of control at 100 µM with NCI-H460, with SF-268 and with MCF7 were 99%, 119% and 97%, respectively.

For `c1nc(-c2ccc(SCCN3CCCCC3)cc2)cc(-c2ccc(SCCN3CCCCC3)cc2)n1`, the values for the growth, % of control at 100 µM in the assay on NCI-H460, in the assay on SF-268 and in the assay with MCF7 were 98%, 79% and 68%, respectively. Moreover, at Nucleic Acid, the IC50 was > 40 µM.

As for `CN(C)CCNC(=O)c1ccc(-c2cc(-c3ccc(C(=O)NCCN(C)C)cc3)ncn2)cc1`, the growth, % of control at 100 µM in the assay with NCI-H460 was 100%; in the assay with SF-268 it was 108%; in the assay on MCF7, 96%. At Nucleic Acid, the IC50 is > 40 µM.

Consider `c1nc(-c2ccc(SCCN3CCOCC3)cc2)cc(-c2ccc(SCCN3CCOCC3)cc2)n1`, for which the values for the growth, % of control at 100 µM with NCI-H460, in the assay with SF-268 and with MCF7 were 96%, 102% and 95%, respectively.

As for `COCCSc1ccc(-c2cc(-c3ccc(SCCOC)cc3)ncn2)cc1`, the growth, % of control at 100 µM with NCI-H460 came out at 94%; in the assay on SF-268, 106%; with MCF7, 33%. Also, at Nucleic Acid, the IC50 is > 40 µM.

In the case of `CCN(CC)CCNC(=O)c1ccc(-c2cc(-c3ccc(C(=O)NCCN(CC)CC)cc3)ncn2)cc1`, on Nucleic Acid, half-maximal inhibition (IC50) required 10 µM.

Regarding `O=C(NCCO)c1ccc(-c2cc(-c3ccc(C(=O)NCCO)cc3)ncn2)cc1`, the results for the growth, % of control at 100 µM in the assay with NCI-H460, with SF-268 and in the assay on MCF7 were 104%, 104% and 83%, respectively.
